This passage reports half-life and Activity results from ChEMBL document CHEMBL4673184, “Synthesis and biological evaluation of S-lipidated lipopeptides of a connexin 43 channel inhibitory peptide” (RSC Med Chem, 2020).

The source made the active and inactive calls. Where a SMILES comes first, the peptide text is derived from it. [ ]: non-standard residue; d: D form. The star is where a group is joined. Ethyl(2-stearoyloxy) = CCCCCCCCCCCCCCCCCC(=O)OCC*; Ethyl(2-palmitoyloxy) = CCCCCCCCCCCCCCCC(=O)OCC*; CH2CH2OBz(4-tBu) = CC(C)(C)c1ccc(C(=O)OCC*)cc1; Ethyl(2-decanoyloxy) = CCCCCCCCCC(=O)OCC*; Ethyl(2-butanoyloxy) = CCCC(=O)OCC*; Ethyl(2-OPiv) = CC(C)(C)C(=O)OCC*; Mpa = O=C(O)CCS

Chain of Gap junction alpha-1 protein (Homo sapiens) (P17302 whole entry): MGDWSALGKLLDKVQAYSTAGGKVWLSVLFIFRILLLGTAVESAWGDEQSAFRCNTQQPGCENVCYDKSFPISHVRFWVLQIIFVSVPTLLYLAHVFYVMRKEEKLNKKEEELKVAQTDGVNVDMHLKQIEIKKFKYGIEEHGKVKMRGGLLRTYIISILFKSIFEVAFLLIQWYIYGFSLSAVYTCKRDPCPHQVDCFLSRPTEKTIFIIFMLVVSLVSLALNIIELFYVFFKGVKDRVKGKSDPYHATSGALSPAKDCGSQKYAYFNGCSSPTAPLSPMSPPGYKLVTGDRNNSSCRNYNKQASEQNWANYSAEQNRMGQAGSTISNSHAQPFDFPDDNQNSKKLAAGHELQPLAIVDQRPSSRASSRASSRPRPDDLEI

System in the first data set: not listed separately
As to the kind of experiment: Stability in rat plasma assessed as half life at 150 ug/l measured up to 60 mins by HPLC analysis. The class given is ADME, cell-free. An outline of the steps: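 Peptide from a 20 mg/L water stock incubated in 25% rat serum (v/v) in PBS pH 7.4 at a final 150 μg/L, 37 °C. Samples taken at 0-60 min and quenched with MeCN plus 15% TCA, held overnight at 4 °C, then centrifuged. Remaining peptide measured by C18 RP-HPLC peak area at 210 nm relative to t=0. Run in triplicate.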
In general, half-life refers to the time needed for the level to fall by half in the phase considered. In the case of `CC(C)C[C@H](NC(=O)[C@H](Cc1ccccc1)NC(=O)[C@H](CS)NC(=O)[C@H](CC(=O)O)NC(=O)[C@@H](N)C(C)C)C(=O)N[C@@H](CO)C(=O)N[C@@H](CCCNC(=N)N)C(=O)N1CCC[C@H]1C(=O)N[C@H](C(=O)N[C@@H](CCC(=O)O)C(=O)N[C@@H](CCCCN)C(=O)N[C@H](C(=O)O)[C@@H](C)O)[C@@H](C)O` (H-VDCFLSRPTEKT-OH), the half-life at 150 ug/l stood at 5 min.

The target of a further data set is Gap junction alpha-1 protein (Homo sapiens) (UniProt P17302). As to the kind of experiment: Inhibition of Cx43 in hypoxic-acidic ion-shifted ringers solution-induced human cerebral microvascular endothelial cell model of ischaemic injury assessed as ATP release at 10 uM measured after 2 hrs by luciferin-luciferase based luminescence assay relative to control. Details: scale not given: the % may be the effect or the level left. An outline of the steps:
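hCMVEC (passages 8-17) seeded at 2 x 10^6/well on collagen-I (1 µg/cm²) and grown 48 h to a confluent monolayer. Washed in NR, then exposed 2 h in HAIR (pH 6.6, N₂-bubbled, low Ca²⁺, K-gluconate/NMDG) containing peptide at 10 µM. Supernatant diluted 1:10 in firefly luciferase mix and read at 560 nm against an ATP standard (0-50 nM). Expressed as % of HAIR-only, mean of n=3.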
For `CC(C)C[C@H](NC(=O)[C@H](Cc1ccccc1)NC(=O)[C@H](CS)NC(=O)[C@H](CC(=O)O)NC(=O)[C@@H](N)C(C)C)C(=O)N[C@@H](CO)C(=O)N[C@@H](CCCNC(=N)N)C(=O)N1CCC[C@H]1C(=O)N[C@H](C(=O)N[C@@H](CCC(=O)O)C(=O)N[C@@H](CCCCN)C(=O)N[C@H](C(=O)O)[C@@H](C)O)[C@@H](C)O` (H-VDCFLSRPTEKT-OH), the Activity was found to be 53.8%.

For `CC(C)C[C@H](NC(=O)[C@H](Cc1ccccc1)NC(=O)[C@H](CS)NC(=O)[C@H](CC(=O)O)NC(=O)[C@@H](N)CSCCOC(=O)c1ccc(C(C)(C)C)cc1)C(=O)N[C@@H](CO)C(=O)N[C@@H](CCCNC(=N)N)C(=O)N1CCC[C@H]1C(=O)N[C@H](C(=O)N[C@@H](CCC(=O)O)C(=O)N[C@@H](CCCCN)C(=O)N[C@H](C(=O)O)[C@@H](C)O)[C@@H](C)O` (H-C(CH2CH2OBz(4-tBu))DCFLSRPTEKT-OH), the result was inactive.

Take `CCCC(=O)OCCSC[C@H](NC(=O)[C@H](CS)NC(=O)[C@H](CC(=O)O)NC(=O)[C@@H](N)C(C)C)C(=O)N[C@@H](CC(C)C)C(=O)N[C@@H](CO)C(=O)N[C@@H](CCCNC(=N)N)C(=O)N1CCC[C@H]1C(=O)N[C@H](C(=O)N[C@@H](CCC(=O)O)C(=O)N[C@@H](CCCCN)C(=O)N[C@H](C(=O)O)[C@@H](C)O)[C@@H](C)O` (H-VDCC(Ethyl(2-butanoyloxy))LSRPTEKT-OH): the outcome was inactive.

With `CCCCCCCCCCCCCCCC(=O)OCCSC[C@H](N)C(=O)N[C@@H](CC(=O)O)C(=O)N[C@@H](CS)C(=O)N[C@@H](Cc1ccccc1)C(=O)N[C@@H](CC(C)C)C(=O)N[C@@H](CO)C(=O)N[C@@H](CCCNC(=N)N)C(=O)N1CCC[C@H]1C(=O)N[C@H](C(=O)N[C@@H](CCC(=O)O)C(=O)N[C@@H](CCCCN)C(=O)N[C@H](C(=O)O)[C@@H](C)O)[C@@H](C)O` (H-C(Ethyl(2-palmitoyloxy))DCFLSRPTEKT-OH), the result was inactive.

Turning to `CCCC(=O)OCCSC[C@H](NC(=O)[C@H](CC(C)C)NC(=O)[C@H](Cc1ccccc1)NC(=O)[C@H](CS)NC(=O)[C@H](CC(=O)O)NC(=O)[C@@H](N)C(C)C)C(=O)N[C@@H](CCCNC(=N)N)C(=O)N1CCC[C@H]1C(=O)N[C@H](C(=O)N[C@@H](CCC(=O)O)C(=O)N[C@@H](CCCCN)C(=O)N[C@H](C(=O)O)[C@@H](C)O)[C@@H](C)O` (H-VDCFLC(Ethyl(2-butanoyloxy))RPTEKT-OH), the outcome was inactive.

As to `CCCC(=O)OCCSCCC(=O)N[C@H](C(=O)N[C@@H](CC(=O)O)C(=O)N[C@@H](CS)C(=O)N[C@@H](Cc1ccccc1)C(=O)N[C@@H](CC(C)C)C(=O)N[C@@H](CO)C(=O)N[C@@H](CCCNC(=N)N)C(=O)N1CCC[C@H]1C(=O)N[C@H](C(=O)N[C@@H](CCC(=O)O)C(=O)N[C@@H](CCCCN)C(=O)N[C@H](C(=O)O)[C@@H](C)O)[C@@H](C)O)C(C)C` ([Mpa](Ethyl(2-butanoyloxy))VDCFLSRPTEKT-OH), the Activity turned out to be 28.8%.

Consider `CCCCCCCCCCCCCCCC(=O)OCCSC[C@H](NC(=O)[C@H](CCCCN)NC(=O)[C@H](CCC(=O)O)NC(=O)[C@@H](NC(=O)[C@@H]1CCCN1C(=O)[C@H](CCCNC(=N)N)NC(=O)[C@H](CO)NC(=O)[C@H](CC(C)C)NC(=O)[C@H](Cc1ccccc1)NC(=O)[C@H](CS)NC(=O)[C@H](CC(=O)O)NC(=O)[C@@H](N)C(C)C)[C@@H](C)O)C(=O)O` (H-VDCFLSRPTEKC(Ethyl(2-palmitoyloxy))-OH), for which the Activity is 131%.

`CC(C)C[C@H](NC(=O)[C@H](Cc1ccccc1)NC(=O)[C@H](CS)NC(=O)[C@H](CC(=O)O)NC(=O)[C@@H](NC(=O)CCSCCOC(=O)C(C)(C)C)C(C)C)C(=O)N[C@@H](CO)C(=O)N[C@@H](CCCNC(=N)N)C(=O)N1CCC[C@H]1C(=O)N[C@H](C(=O)N[C@@H](CCC(=O)O)C(=O)N[C@@H](CCCCN)C(=O)N[C@H](C(=O)O)[C@@H](C)O)[C@@H](C)O` ([Mpa](Ethyl(2-OPiv))VDCFLSRPTEKT-OH): the outcome was inactive.

As to `CCCCCCCCCC(=O)OCCSC[C@H](NC(=O)[C@@H](NC(=O)[C@@H]1CCCN1C(=O)[C@H](CCCNC(=N)N)NC(=O)[C@H](CO)NC(=O)[C@H](CC(C)C)NC(=O)[C@H](Cc1ccccc1)NC(=O)[C@H](CS)NC(=O)[C@H](CC(=O)O)NC(=O)[C@@H](N)C(C)C)[C@@H](C)O)C(=O)N[C@@H](CCCCN)C(=O)N[C@H](C(=O)O)[C@@H](C)O` (H-VDCFLSRPTC(Ethyl(2-decanoyloxy))KT-OH), the Activity stood at 96%.

For `CC(C)C[C@H](NC(=O)[C@H](Cc1ccccc1)NC(=O)[C@H](CS)NC(=O)[C@H](CC(=O)O)NC(=O)[C@@H](N)C(C)C)C(=O)N[C@@H](CSCCOC(=O)c1ccc(C(C)(C)C)cc1)C(=O)N[C@@H](CCCNC(=N)N)C(=O)N1CCC[C@H]1C(=O)N[C@H](C(=O)N[C@@H](CCC(=O)O)C(=O)N[C@@H](CCCCN)C(=O)N[C@H](C(=O)O)[C@@H](C)O)[C@@H](C)O` (H-VDCFLC(CH2CH2OBz(4-tBu))RPTEKT-OH), the result was inactive.

Take `CC(C)C[C@H](NC(=O)[C@H](Cc1ccccc1)NC(=O)[C@H](CS)NC(=O)[C@H](CC(=O)O)NC(=O)[C@@H](N)C(C)C)C(=O)N[C@@H](CO)C(=O)N[C@@H](CCCNC(=N)N)C(=O)N1CCC[C@H]1C(=O)N[C@H](C(=O)N[C@@H](CCC(=O)O)C(=O)N[C@@H](CCCCN)C(=O)N[C@@H](CSCCOC(=O)C(C)(C)C)C(=O)O)[C@@H](C)O` (H-VDCFLSRPTEKC(Ethyl(2-OPiv))-OH): the outcome was inactive.

In the case of `CCCCCCCCCC(=O)OCCSC[C@H](NC(=O)[C@H](CC(C)C)NC(=O)[C@H](Cc1ccccc1)NC(=O)[C@H](CS)NC(=O)[C@H](CC(=O)O)NC(=O)[C@@H](N)C(C)C)C(=O)N[C@@H](CCCNC(=N)N)C(=O)N1CCC[C@H]1C(=O)N[C@H](C(=O)N[C@@H](CCC(=O)O)C(=O)N[C@@H](CCCCN)C(=O)N[C@H](C(=O)O)[C@@H](C)O)[C@@H](C)O` (H-VDCFLC(Ethyl(2-decanoyloxy))RPTEKT-OH), the result was inactive.

Take `CCCCCCCCCCCCCCCCCC(=O)OCCSC[C@H](N)C(=O)N[C@@H](CC(=O)O)C(=O)N[C@@H](CS)C(=O)N[C@@H](Cc1ccccc1)C(=O)N[C@@H](CC(C)C)C(=O)N[C@@H](CO)C(=O)N[C@@H](CCCNC(=N)N)C(=O)N1CCC[C@H]1C(=O)N[C@H](C(=O)N[C@@H](CCC(=O)O)C(=O)N[C@@H](CCCCN)C(=O)N[C@H](C(=O)O)[C@@H](C)O)[C@@H](C)O` (H-C(Ethyl(2-stearoyloxy))DCFLSRPTEKT-OH): the result was inactive.

As to `CC(C)C[C@H](NC(=O)[C@H](CSCCOC(=O)C(C)(C)C)NC(=O)[C@H](CS)NC(=O)[C@H](CC(=O)O)NC(=O)[C@@H](N)C(C)C)C(=O)N[C@@H](CO)C(=O)N[C@@H](CCCNC(=N)N)C(=O)N1CCC[C@H]1C(=O)N[C@H](C(=O)N[C@@H](CCC(=O)O)C(=O)N[C@@H](CCCCN)C(=O)N[C@H](C(=O)O)[C@@H](C)O)[C@@H](C)O` (H-VDCC(Ethyl(2-OPiv))LSRPTEKT-OH), the Activity was determined as 23.4%.

With `CCCCCCCCCCCCCCCCCC(=O)OCCSC[C@H](NC(=O)[C@@H](NC(=O)[C@@H]1CCCN1C(=O)[C@H](CCCNC(=N)N)NC(=O)[C@H](CO)NC(=O)[C@H](CC(C)C)NC(=O)[C@H](Cc1ccccc1)NC(=O)[C@H](CS)NC(=O)[C@H](CC(=O)O)NC(=O)[C@@H](N)C(C)C)[C@@H](C)O)C(=O)N[C@@H](CCCCN)C(=O)N[C@H](C(=O)O)[C@@H](C)O` (H-VDCFLSRPTC(Ethyl(2-stearoyloxy))KT-OH), the Activity was determined as 83.7%.

On to `CCCCCCCCCCCCCCCCCC(=O)OCCSC[C@H](NC(=O)[C@H](CC(C)C)NC(=O)[C@H](Cc1ccccc1)NC(=O)[C@H](CS)NC(=O)[C@H](CC(=O)O)NC(=O)[C@@H](N)C(C)C)C(=O)N[C@@H](CCCNC(=N)N)C(=O)N1CCC[C@H]1C(=O)N[C@H](C(=O)N[C@@H](CCC(=O)O)C(=O)N[C@@H](CCCCN)C(=O)N[C@H](C(=O)O)[C@@H](C)O)[C@@H](C)O` (H-VDCFLC(Ethyl(2-stearoyloxy))RPTEKT-OH), for which the outcome was inactive.
